Results taken from ChEMBL document CHEMBL4311965, “Antimicrobial activity of amphipathic α,α-disubstituted β-amino amide derivatives against ESBL - CARBA producing multi-resistant bacteria; effect of halogenation, lipophilicity and cationic character” (Eur J Med Chem, 2019).
Values after ≈ are worked out from the molar mass of the structure shown.

How the values were obtained:
[1] = test system: Corynebacterium glutamicum; assay: Antibacterial activity against Corynebacterium glutamicum ATCC 13032 cultured in MHB medium assessed as no bacterial growth incubated at 20 degC for 24 hrs by microdilution susceptibility test; assay type: functional; details: ATCC 13032, 24 h
Outline: (§1)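 Broth microdilution per CLSI M07-A9 with modifications. Inoculum about 2.5–3 x 10⁴ cells/mL in Mueller-Hinton broth, mixed 1:1 with test derivative. DMSO stocks diluted in double-distilled water, final DMSO <1%. Incubation 24 h at 37 °C (20 °C for C. glutamicum). Growth and sterility controls included; oxytetracycline reference.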

[2] = test system: Escherichia coli; assay: Antibacterial activity against Escherichia coli ATCC 25922 cultured in MHB medium assessed as no bacterial growth incubated at 37 degC for 24 hrs by microdilution susceptibility test; assay type: functional; details: ATCC 25922, 24 h; outline: as §1
[3] = test system: Pseudomonas aeruginosa; assay: Antibacterial activity against Pseudomonas aeruginosa PA01 DSM 19880 (ATCC 15692) cultured in MHB medium assessed as no bacterial growth incubated at 37 degC for 24 hrs by microdilution susceptibility test; assay type: functional; details: PAO1 DSM 19880 (ATCC 15692); outline: as §1
[4] = test system: Erythrocyte; assay: Hemolytic activity against human RBC incubated for 1 hr; assay type: cell-based
Outline: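 Heparinized human blood washed three times in warm PBS and set to 10% hct. Erythrocytes at 1% v/v final, with compound in PBS (DMSO <1%), shaken 1 h at 37 °C and then centrifuged. Supernatant absorbance read at 405 and 545 nm after PBS background subtraction. Haemolysis taken relative to 1% Triton X-100. Three independent replicates, EC50 averaged.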

[5] = Selectivity index, ratio of EC50 for hemolytic activity against human RBC to MIC for antibacterial activity against Staphylococcus aureus ATCC 9144; assay type: toxicity; details: human red blood cells (RBC)
Outline: (§2)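 Selectivity index is the RBC haemolysis EC50 divided by the MIC against the E. coli or S. aureus reference strain.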

[6] = Selectivity index, ratio of EC50 for hemolytic activity against human RBC to MIC for antibacterial activity against Escherichia coli ATCC 25922; assay type: toxicity; details: human red blood cells (RBC); outline: as §2
[7] = test system: Staphylococcus aureus; assay: Antibacterial activity against multidrug-resistant Staphylococcus aureus N315 cultured in MHB medium assessed as reduction in bacterial growth incubated for 24 hrs by microdilution susceptibility test; assay type: functional; details: N315, 24 h
Outline: (§3)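 Broth microdilution per CLSI M07-A9 (modified). Working solutions made from concentrated DMSO stocks kept at r.t., diluted in double-distilled water, final DMSO <1%. Inoculum 1–1.2 x 10⁶ cells/mL in Mueller-Hinton broth, mixed 1:1 with compound. 37 °C, 24 h, four parallels. Read as OD₆₀₀. Where precipitation left residual OD, the point of major OD decrease was taken as the inhibitory concentration.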

[8] = test system: Staphylococcus aureus; assay: Antibacterial activity against multidrug-resistant Staphylococcus aureus 85/2082 cultured in MHB medium assessed as reduction in bacterial growth incubated for 24 hrs by microdilution susceptibility test; assay type: functional; details: 85/2082, 24 h; outline: as §3
[9] = test system: Staphylococcus aureus; assay: Antibacterial activity against multidrug-resistant Staphylococcus aureus WIS cultured in MHB medium assessed as reduction in bacterial growth incubated for 24 hrs by microdilution susceptibility test; assay type: functional; outline: as §3
[10] = test system: Enterococcus faecium; assay: Antibacterial activity against multidrug-resistant Enterococcus faecium 50673722 cultured in BHIB medium assessed as reduction in bacterial growth incubated for 24 hrs by microdilution susceptibility test; assay type: functional; details: Enterococcus faecium, 50673722, 24 h
Outline: (§4)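 Enterococci grown in Brain Heart Infusion broth, otherwise broth microdilution per CLSI M07-A9 (modified). Concentrated DMSO stocks kept at r.t. and diluted in double-distilled water, final DMSO <1%. Inoculum 1–1.2 x 10⁶ cells/mL mixed 1:1 with compound. 37 °C, 24 h, four parallels. OD₆₀₀ read-out, lowest concentration with no growth.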

[11] = test system: Enterococcus faecium; assay: Antibacterial activity against multidrug-resistant Enterococcus faecium K36-18 cultured in BHIB medium assessed as reduction in bacterial growth incubated for 24 hrs by microdilution susceptibility test; assay type: functional; details: K36-18, 24 h; outline: as §4
[12] = test system: Enterococcus faecium; assay: Antibacterial activity against multidrug-resistant Enterococcus faecium 50758899 cultured in BHIB medium assessed as reduction in bacterial growth incubated for 24 hrs by microdilution susceptibility test; assay type: functional; details: Enterococcus faecium, 50758899, 24 h; outline: as §4
[13] = test system: Enterococcus faecium; assay: Antibacterial activity against multidrug-resistant Enterococcus faecium TUH50-22 cultured in BHIB medium assessed as reduction in bacterial growth incubated for 24 hrs by microdilution susceptibility test; assay type: functional; details: TUH50-22, 24 h; outline: as §4
[14] = test system: Escherichia coli; assay: Antibacterial activity against multidrug-resistant Escherichia coli 50579417 producing oxcillinase-48 cultured in MHB medium assessed as reduction in bacterial growth incubated for 24 hrs by microdilution susceptibility test; assay type: functional; details: Escherichia coli, 50579417, 24 h; outline: as §3
[15] = test system: Escherichia coli; assay: Antibacterial activity against multidrug-resistant Escherichia coli 50676002 producing New Delhi metallo-beta-lactamase-1 cultured in MHB medium assessed as reduction in bacterial growth incubated for 24 hrs by microdilution susceptibility test; assay type: functional; details: Escherichia coli, 50676002, 24 h; outline: as §3
[16] = test system: Pseudomonas aeruginosa; assay: Antibacterial activity against multidrug-resistant Pseudomonas aeruginosa K34-7 producing Verona integron encoded metallo beta-lactamse-2 cultured in MHB medium assessed as reduction in bacterial growth incubated for 24 hrs by microdilution susceptibility test; assay type: functional; details: K34-7, 24 h; outline: as §3
[17] = test system: Pseudomonas aeruginosa; assay: Antibacterial activity against multidrug-resistant Pseudomonas aeruginosa K34-73 producing Verona integron encoded metallo beta-lactamse-4 cultured in MHB medium assessed as reduction in bacterial growth incubated for 24 hrs by microdilution susceptibility test; assay type: functional; details: K34-73, 24 h; outline: as §3
[18] = test system: Pseudomonas aeruginosa; assay: Antibacterial activity against multidrug-resistant Pseudomonas aeruginosa 50692172 producing New Delhi metallo-beta-lactamase-1 cultured in MHB medium assessed as reduction in bacterial growth incubated for 24 hrs by microdilution susceptibility test; assay type: functional; details: Pseudomonas aeruginosa, 50692172, 24 h; outline: as §3
[19] = test system: Pseudomonas aeruginosa; assay: Antibacterial activity against multidrug-resistant Pseudomonas aeruginosa 50692520 producing Verona integron encoded metallo beta-lactamse cultured in MHB medium assessed as reduction in bacterial growth incubated for 24 hrs by microdilution susceptibility test; assay type: functional; details: Pseudomonas aeruginosa, 50692520, 24 h; outline: as §3
[20] = test system: Klebsiella pneumoniae; assay: Antibacterial activity against multidrug-resistant Klebsiella pneumoniae K66-45 producing New Delhi metallo-beta-lactamase-1 cultured in MHB medium assessed as reduction in bacterial growth incubated for 24 hrs by microdilution susceptibility test; assay type: functional; details: K66-45, 24 h; outline: as §3
[21] = test system: Klebsiella pneumoniae; assay: Antibacterial activity against multidrug-resistant Klebsiella pneumoniae 50625602 producing oxcillinase-245 cultured in MHB medium assessed as reduction in bacterial growth incubated for 24 hrs by microdilution susceptibility test; assay type: functional; details: Klebsiella pneumoniae, 50625602, 24 h; outline: as §3
[22] = test system: Klebsiella pneumoniae; assay: Antibacterial activity against multidrug-resistant Klebsiella pneumoniae 50667959 producing Verona integron encoded metallo beta-lactamse-1 cultured in MHB medium assessed as reduction in bacterial growth incubated for 24 hrs by microdilution susceptibility test; assay type: functional; details: Klebsiella pneumoniae, 50667959, 24 h; outline: as §3
[23] = test system: Acinetobacter baumannii; assay: Antibacterial activity against multidrug-resistant Acinetobacter baumannii K12-21 producing oxcillinase-58 cultured in MHB medium assessed as reduction in bacterial growth incubated for 24 hrs by microdilution susceptibility test; assay type: functional; details: K12-21, 24 h; outline: as §3
[24] = test system: Acinetobacter baumannii; assay: Antibacterial activity against multidrug-resistant Acinetobacter baumannii K44-35 producing oxcillinase-23 cultured in MHB medium assessed as reduction in bacterial growth incubated for 24 hrs by microdilution susceptibility test; assay type: functional; details: K44-35, 24 h; outline: as §3

Row | SMILES | MIC [1] [µg/mL] | MIC [2] [µg/mL] | MIC [3] [µg/mL] | EC50 [4] [µg/mL] | selectivity ratio [5] | selectivity ratio [6] | MIC [7] [µg/mL] | MIC [8] [µg/mL] | MIC [9] [µg/mL] | MIC [10] [µg/mL] | MIC [11] [µg/mL] | MIC [12] [µg/mL] | MIC [13] [µg/mL] | MIC [14] [µg/mL] | MIC [15] [µg/mL] | MIC [16] [µg/mL] | MIC [17] [µg/mL] | MIC [18] [µg/mL] | MIC [19] [µg/mL] | MIC [20] [µg/mL] | other results
1 | NCCNCC(CN)(Cc1ccc(F)c2ccccc12)Cc1ccc(F)c2ccccc12 | 1 (≈ 2.31 µM) | 4 (≈ 9.23 µM) | 4 (≈ 9.23 µM) | 27 (≈ 62.3 µM) | 14 | 7 | 4 (≈ 9.23 µM) | 4 (≈ 9.23 µM) | 4 (≈ 9.23 µM) | 4 (≈ 9.23 µM) | 4 (≈ 9.23 µM) | 4 (≈ 9.23 µM) | 4 (≈ 9.23 µM) | 8 (≈ 18.5 µM) | 8 (≈ 18.5 µM) | 16 (≈ 36.9 µM) | 16 (≈ 36.9 µM) | 16 (≈ 36.9 µM) | 16 (≈ 36.9 µM) | 8 (≈ 18.5 µM) | MIC [21]: 8 µg/mL (≈ 18.5 µM); MIC [22]: 8 µg/mL (≈ 18.5 µM); MIC [23]: 8 µg/mL (≈ 18.5 µM); MIC [24]: 8 µg/mL (≈ 18.5 µM)
2 | N=C(N)NCCNC(=O)C(CNC(=N)N)(Cc1ccc(F)c2ccccc12)Cc1ccc(F)c2ccccc12 | 0.5 (≈ 0.941 µM) | 16 (≈ 30.1 µM) | 8 (≈ 15 µM) | 329 (≈ 619 µM) | 165 | 21 | 4 (≈ 7.52 µM) | 4 (≈ 7.52 µM) | 4 (≈ 7.52 µM) | 16 (≈ 30.1 µM) | 16 (≈ 30.1 µM) | 16 (≈ 30.1 µM) | 8 (≈ 15 µM) | 32 (≈ 60.2 µM) | 32 (≈ 60.2 µM) | > 32 | > 32 | > 32 | > 32 | > 32 | MIC [21]: > 32 µg/mL; MIC [22]: > 32 µg/mL; MIC [23]: > 32 µg/mL; MIC [24]: > 32 µg/mL
3 | N=C(N)NCCNC(=O)C(CNC(=N)N)(Cc1cc(Br)cc(Br)c1)Cc1cc(Br)cc(Br)c1 | 0.25 (≈ 0.352 µM) | 8 (≈ 11.3 µM) | 4 (≈ 5.63 µM) | 206 (≈ 290 µM) | 206 | 26 | 2 (≈ 2.81 µM) | 2 (≈ 2.81 µM) | 2 (≈ 2.81 µM) | 4 (≈ 5.63 µM) | 4 (≈ 5.63 µM) | 4 (≈ 5.63 µM) | 2 (≈ 2.81 µM) | 8 (≈ 11.3 µM) | 8 (≈ 11.3 µM) | 16 (≈ 22.5 µM) | 16 (≈ 22.5 µM) | 8 (≈ 11.3 µM) | 4 (≈ 5.63 µM) | 16 (≈ 22.5 µM) | MIC [21]: 16 µg/mL (≈ 22.5 µM); MIC [22]: 16 µg/mL (≈ 22.5 µM); MIC [23]: 16 µg/mL (≈ 22.5 µM); MIC [24]: 16 µg/mL (≈ 22.5 µM)
4 | N=C(N)NCCNC(=O)C(CNC(=N)N)(Cc1cc(C(F)(F)F)cc(C(F)(F)F)c1)Cc1cc(C(F)(F)F)cc(C(F)(F)F)c1 | 0.5 (≈ 0.749 µM) | 4 (≈ 5.99 µM) | 4 (≈ 5.99 µM) | 201 (≈ 301 µM) | 101 | 50 | 4 (≈ 5.99 µM) | 8 (≈ 12 µM) | 8 (≈ 12 µM) | 8 (≈ 12 µM) | 8 (≈ 12 µM) | 8 (≈ 12 µM) | 4 (≈ 5.99 µM) | 32 (≈ 47.9 µM) | 32 (≈ 47.9 µM) | 32 (≈ 47.9 µM) | 16 (≈ 24 µM) | 32 (≈ 47.9 µM) | 16 (≈ 24 µM) | > 32 | MIC [21]: > 32 µg/mL; MIC [22]: > 32 µg/mL; MIC [23]: > 32 µg/mL; MIC [24]: > 32 µg/mL
5 | NCCNCC(CN)(Cc1cc(C(F)(F)F)cc(C(F)(F)F)c1)Cc1cc(C(F)(F)F)cc(C(F)(F)F)c1 | 1 (≈ 1.76 µM) | 4 (≈ 7.02 µM) | 4 (≈ 7.02 µM) | 23 (≈ 40.4 µM) | 6 | 6 | 8 (≈ 14 µM) | 8 (≈ 14 µM) | 8 (≈ 14 µM) | 4 (≈ 7.02 µM) | 8 (≈ 14 µM) | 8 (≈ 14 µM) | 4 (≈ 7.02 µM) | 8 (≈ 14 µM) | 8 (≈ 14 µM) | 32 (≈ 56.2 µM) | 32 (≈ 56.2 µM) | 16 (≈ 28.1 µM) | 32 (≈ 56.2 µM) | 8 (≈ 14 µM) | MIC [21]: 8 µg/mL (≈ 14 µM); MIC [22]: 8 µg/mL (≈ 14 µM); MIC [23]: 8 µg/mL (≈ 14 µM); MIC [24]: 8 µg/mL (≈ 14 µM)
